Test results: ChEMBL document CHEMBL2413018, “Nonclassical antifolates, part 4. 5-(2-aminothiazol-4-yl)-4-phenyl-4H-1,2,4-triazole-3-thiols as a new class of DHFR inhibitors: synthesis, biological evaluation and molecular modeling study” (Eur J Med Chem, 2013)
pIC50: −log10 of the molar value. In brackets after ≈: the same amount, converted by molar mass.

Key:
[1] = system: Candida albicans; experiment: Antifungal activity against Candida albicans at 200 ug/disc after 48 hrs by agar disc-diffusion method; type: functional; conditions: read-out: DIZ
In short: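 Disc diffusion for Candida albicans on Müller-Hinton agar. 8 mm discs loaded at 200 µg/disc from DMSO, with clotrimazole 200 µg/disc as reference. Plates held at 25 °C for 48 h, then growth-inhibition zone diameter measured in mm.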

[2] = system: Schistosoma mansoni; experiment: Antischistosomal activity against Schistosoma mansoni assessed as mortality at 50 ug/ml after 24 hrs by microscopic analysis; type: functional
In short: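 Adult worms, 3 male plus 3 female per well, triplicate wells. Compounds in DMSO, 0.5% DMSO as negative control, praziquantel 0.1 µg/ml as positive control. Incubated 37 °C for 24 h, then scored under a dissecting microscope. Worms motionless for at least 1 min, coiled and darkened, counted dead. Activity given as % dead worms per well.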

[3] = system: Pseudomonas aeruginosa; experiment: Antibacterial activity against Pseudomonas aeruginosa at 200 ug/disc after 24 hrs by agar disc-diffusion method; type: functional; conditions: for zone of inhibition at 200 µg/disc: read-out: DIZ
In short: (§1)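 Disc diffusion on Müller-Hinton agar. 8 mm filter-paper discs carried test solution in DMSO at 200 µg/disc and were placed on agar pre-inoculated with each bacterium. Incubated at 37 °C; inhibition zone diameter measured after 24 h. DMSO solvent control.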

[4] = system: Bacillus subtilis; experiment: Antibacterial activity against Bacillus subtilis after 24 hrs by microdilution susceptibility method; type: functional
In short: (§2)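 Microdilution in Müller-Hinton broth. Compounds dissolved in DMSO at 64 µg/mL, then twofold dilutions from 64 down to 0.125 µg/ml. Inoculum 10^6 CFU/ml. Plates held 24 h at 37 °C. MIC taken as the lowest concentration giving no visible growth by eye.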

[5] = system: Bacillus subtilis; experiment: Antibacterial activity against Bacillus subtilis at 200 ug/disc after 24 hrs by agar disc-diffusion method; type: functional; conditions: for zone of inhibition at 200 µg/disc: read-out: DIZ; in short: as §1
[6] = system: Staphylococcus aureus; experiment: Antibacterial activity against Staphylococcus aureus at 200 ug/disc after 24 hrs by agar disc-diffusion method; type: functional; conditions: for zone of inhibition at 200 µg/disc: read-out: DIZ; in short: as §1
[7] = molecular target: T1, Dihydrofolate reductase (Bos taurus, UniProt P00376); experiment: Inhibition of bovine liver DHFR measured every 1 min for 10 mins
T1 sequence (P00376 whole entry): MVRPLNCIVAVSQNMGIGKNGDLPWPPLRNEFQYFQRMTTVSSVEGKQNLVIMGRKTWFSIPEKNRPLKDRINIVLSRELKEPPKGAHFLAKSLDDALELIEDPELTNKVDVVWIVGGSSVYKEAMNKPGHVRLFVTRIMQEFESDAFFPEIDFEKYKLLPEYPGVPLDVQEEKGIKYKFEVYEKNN

[8] = system: Staphylococcus aureus; experiment: Antibacterial activity against Staphylococcus aureus after 24 hrs by microdilution susceptibility method; type: functional; in short: as §2
[9] = system: Escherichia coli; experiment: Antibacterial activity against Escherichia coli at 200 ug/disc after 24 hrs by agar disc-diffusion method; type: functional; conditions: for zone of inhibition at 200 µg/disc: read-out: DIZ; in short: as §1
[10] = system: HCT-116; experiment: Cytotoxicity against human HCT116 cells after 48 hrs by MTT assay; type: functional; conditions: HCT-116, 48 h, read-out: LC50 (the source's name)
In short: (§3)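 HCT116, HepG2 and MCF7 cells grown in RPMI 1640 with 1% antibiotic-antimycotic and 1% L-glutamine at 37 °C, 5% CO2, seeded at 10 x 10^3 cells/well for 24 h. Exposed in serum-free medium to 0.78–100 µM for 48 h, then MTT added for 4 h and dissolved overnight in 10% SDS.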

[11] = system: MCF7; experiment: Cytotoxicity against human MCF7 cells after 48 hrs by MTT assay; type: functional; conditions: MCF7, 48 h, read-out: LC50 (the source's name); in short: as §3
[12] = system: HepG2; experiment: Cytotoxicity against human HepG2 cells after 48 hrs by MTT assay; type: functional; conditions: HepG2, 48 h, read-out: LC50 (the source's name); in short: as §3
[13] = system: A549; experiment: Cytotoxicity against human A549 cells after 48 hrs by MTT assay; type: functional; conditions: A549, 48 h, read-out: LC50 (the source's name)
In short: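 A549 cells grown in DMEM with 1% antibiotic-antimycotic and 1% L-glutamine at 37 °C, 5% CO2, seeded at 10 x 10^3 cells/well for 24 h. Exposed in serum-free medium to 0.78–100 µM for 48 h, then MTT added for 4 h and dissolved overnight in 10% SDS.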

[14] = system: Escherichia coli; experiment: Antibacterial activity against Escherichia coli after 24 hrs by microdilution susceptibility method
[15] = system: Pseudomonas aeruginosa; experiment: Antibacterial activity against Pseudomonas aeruginosa after 24 hrs by microdilution susceptibility method; type: functional

Molecule | zone of inhibition at 200 µg/disc [1] | mortality at 50 µg/mL [2] | zone of inhibition at 200 µg/disc [3] | MIC [4] | zone of inhibition at 200 µg/disc [5] | zone of inhibition at 200 µg/disc [6] | pIC50 [7] | zone of inhibition at 200 µg/disc [9] | further results
CC(=O)N(C(C)=O)c1nc(-c2nnc(S)n2-c2ccc(Oc3ccccc3)cc2)cs1 | 8 mm | 100% | 8 mm | 2 µg/mL (≈ 4.43 µM) | 20 mm | 18 mm | 4.82 | 8 mm | MIC [8]: 4 µg/mL (≈ 8.86 µM)
COc1cccc2c1C(=O)c1c(O)c3c(c(O)c1C2=O)C[C@@](O)(C(=O)CO)C[C@@H]3O[C@H]1C[C@H](N)[C@H](O)[C@H](C)O1 [DOXORUBICIN] |  |  |  |  |  |  |  |  | CC50 [10]: 37.7 µM; CC50 [11]: 26.1 µM; CC50 [12]: 21.4 µM; CC50 [13]: 28.3 µM
COc1ccccc1-n1c(S)nnc1-c1csc(N)n1 | 8 mm |  | 8 mm | 4 µg/mL (≈ 13.1 µM) | 16 mm | 12 mm | 4.62 | 15 mm | MIC [14]: 8 µg/mL (≈ 26.2 µM)
Nc1nc(-c2nnc(S)n2-c2ccc(Oc3ccccc3)cc2)cs1 | 14 mm | 55.6% | 16 mm | 0.5 µg/mL (≈ 1.36 µM) | 32 mm | 28 mm |  | 20 mm | MIC [15]: 1 µg/mL (≈ 2.72 µM); MIC [8]: 0.5 µg/mL (≈ 1.36 µM); MIC [14]: 0.5 µg/mL (≈ 1.36 µM)
COc1ccc(-n2c(S)nnc2-c2csc(N(C(C)=O)C(C)=O)n2)c(OC)c1 | 8 mm | 0% | 8 mm |  | 8 mm | 8 mm | 5.10 | 8 mm | 
CC(=O)N(C(C)=O)c1nc(-c2nnc(S)n2-c2ccccc2)cs1 | 8 mm |  | 8 mm |  | 8 mm | 8 mm | 4.46 | 8 mm | CC50 [13]: 33.2 µM
CC(=O)N(C(C)=O)c1nc(-c2nnc(S)n2-c2ccc(C)cc2)cs1 | 8 mm |  | 8 mm |  | 8 mm | 8 mm |  | 8 mm | CC50 [11]: 23.8 µM; CC50 [12]: 18.9 µM; CC50 [13]: 25 µM
COc1ccc(-n2c(S)nnc2-c2csc(N(C(C)=O)C(C)=O)n2)cc1 | 8 mm | 6% | 8 mm |  | 14 mm | 12 mm | 5.30 | 8 mm | CC50 [13]: 35.4 µM
O=C(O)c1cn(C2CC2)c2cc(N3CCNCC3)c(F)cc2c1=O [CIPROFLOXACIN] |  |  | 36 mm | 0.5 µg/mL (≈ 1.51 µM) | 35 mm | 32 mm |  | 38 mm | MIC [15]: 1 µg/mL (≈ 3.02 µM); MIC [8]: 0.5 µg/mL (≈ 1.51 µM)
GENTAMICIN |  |  |  | 2 µg/mL |  |  |  |  | MIC [15]: 1 µg/mL; inhibition zone (IZ) [3]: 19 mm; inhibition zone (IZ) [5]: 25 mm; inhibition zone (IZ) [6]: 26.5 mm; MIC [8]: 2 µg/mL; inhibition zone (IZ) [9]: 20.8 mm
Clc1ccccc1C(c1ccccc1)(c1ccccc1)n1ccnc1 [CLOTRIMAZOLE] | 21 mm |  |  |  |  |  |  |  | 
Nc1nc(-c2nnc(S)n2-c2ccc(Cl)cc2)cs1 | 12 mm | 5% | 8 mm |  | 12 mm | 8 mm | 4.74 | 8 mm | 
Cc1ccc(-n2c(S)nnc2-c2csc(N)n2)cc1 | 8 mm | 10.5% | 8 mm |  | 8 mm | 8 mm | 4.62 | 8 mm | 
CC(=O)N(C(C)=O)c1nc(-c2nnc(S)n2-c2ccc(Cl)cc2)cs1 | 8 mm |  | 8 mm | 4 µg/mL (≈ 10.2 µM) | 21 mm | 16 mm | 5.00 | 8 mm | MIC [8]: 4 µg/mL (≈ 10.2 µM); CC50 [12]: 29.1 µM
O=C(C1CCCCC1)N1CC(=O)N2CCc3ccccc3C2C1 (centres undefined) [PRAZIQUANTEL] |  | 100% |  |  |  |  |  |  | 
Nc1nc(-c2nnc(S)n2-c2ccccc2)cs1 | 8 mm | 16.6% | 8 mm |  | 8 mm | 8 mm |  | 8 mm | 
CN(Cc1cnc2nc(N)nc(N)c2n1)c1ccc(C(=O)N[C@@H](CCC(=O)O)C(=O)O)cc1 [METHOTREXATE] | 8 mm |  | 8 mm |  | 8 mm | 8 mm |  | 8 mm | 
COc1ccccc1-n1c(S)nnc1-c1csc(N(C(C)=O)C(C)=O)n1 | 8 mm |  | 8 mm | 4 µg/mL (≈ 10.3 µM) | 20 mm | 8 mm |  | 16 mm | MIC [14]: 0.8 µg/mL (≈ 2.05 µM)
COc1ccc(-n2c(S)nnc2-c2csc(N)n2)cc1 | 8 mm |  | 8 mm |  | 12 mm | 8 mm | 4.68 | 8 mm | 
